Laboratory results as given in ChEMBL document CHEMBL1148485, “Synthesis and biological evaluation of new selective cytotoxic cyclolignans derived from podophyllotoxin” (J Med Chem, 2004).

What was measured:
SK-MEL-28 = experiment: Tested in vitro for antineoplastic activity against MEL-28 (human melanoma) tumor cell line; assay type: functional, cell-based
In short: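 MEL-28 cells seeded at 2 × 10^4 cells/well in MEM–10% FCS containing graded compound concentrations. Incubated 4 days at 37 °C, 10% CO2, 98% humidity. Stained with crystal violet and inhibition judged against untreated controls, which were kept in exponential growth. Mean of duplicate wells.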

A549 = experiment: In vitro cytotoxicity against A-549 (human lung carcinoma) cell line.; assay type: functional, cell-based; details: Homo sapiens, A549
HT-29 = experiment: In vitro cytotoxicity against HT-29 (human colon carcinoma) cell line.; assay type: functional, cell-based; details: Homo sapiens, HT-29
[1] = Selectivity index is the ratio of IC50 of P-388 cell line to that of HT-29; assay type: functional
P388 = experiment: Tested in vitro for antineoplastic activity against P-388 (lymphoid neoplasm from DBA/2 mouse) tumor cell line; assay type: functional, cell-based
In short: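 P-388 cells seeded at 1 × 10^4 cells/well in MEM–10% FCS containing graded compound concentrations. Incubated 4 days at 37 °C, 10% CO2, 98% humidity. Inhibition scored by inverted microscopy against untreated controls, which were kept in exponential growth. Mean of duplicate wells.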

| SMILES | IC50 (SK-MEL-28) [nM] | IC50 (A549) [nM] | IC50 (HT-29) [nM] | Selectivity index [1] | IC50 (P388) [nM] |
| --- | --- | --- | --- | --- | --- |
| CC/N=C/C1=Cc2c(cc3c(c2OC)OCO3)C(c2cc(OC)c(OC)c(OC)c2)[C@@H]1C(=O)OC (some centres not stated) | 1000 | > 10000 | 100 |  |  |
| COC(=O)[C@@H]1C(C=O)=Cc2c(cc3c(c2OC)OCO3)[C@H]1c1cc(OC)c(OC)c(OC)c1 |  | 220 | 20 | 55 | 1100 |
| CCCCCC/N=C/C1=Cc2cc3c(cc2C(c2cc(OC)c(OC)c(OC)c2)[C@@H]1C(=O)OC)OCO3 (some centres not stated) | 490 | 200 | 20 | 100 | 2000 |
| COC(=O)[C@@H]1C(/C=N/C2CCCCC2)=Cc2cc3c(cc2C1c1cc(OC)c(OC)c(OC)c1)OCO3 (some centres not stated) | 490 | 250 | 25 | 80 | 2000 |
